Compound activity from PubChem BioAssay.
MT stabilize HCS: stabilizes microtubules in HeLa cells | HeLa tubulin immunostaining HCS, 24 h; share of cells brighter than vehicle mean+2SD | % tubulin-high responders, % at 10 µM | 0.83% of 200,000 active | AID 2205;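 active = plate Z-score above 3 for both tubulin-high and condensed-nucleus cell shares, with cell loss under 80%, at 10 µM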;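 also: anti alpha tubulin signal scored within the nucleus-defined area of each cell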
STAT3 activator: STAT3 signaling activation; U3A cells, IL-6 STAT3-luciferase reporter, luminescence; 100% = signal with IL-6 EC80 alone; activation (% of control), % at 5.6 µM; AID 871; 0.91% of 190,000 active;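 active = activation above the screen-wide mean of compound activation plus 3 SD, cut at about 130% in these data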
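Test system: Human STAT1-deficient U3A cells with stable STAT3-luciferase reporter | Also added: Interleukin-6, 33 ng/mL | Timing: Compound pre-incubation 1 h before IL-6, then 6 h stimulation at 37 °C | Technique: Luciferase reporter luminescence | Read-out: Percent of IL-6-only median luminescence | Benchmarks: IL-6-only wells as 100% reference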
b-catenin transl: beta-catenin nuclear translocation modulation; HeLa beta-catenin nuclear translocation, immunofluorescence imaging; nuclear translocation activity, % at 5 µM; 0.3% of 190,000 active;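 active = nuclear translocation activity above 50% at 5 µM, with a well cell count of 50 or more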;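 also: per-cell ratio of nuclear to cytoplasmic median beta-catenin stain intensity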
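test system = HeLa cells, endogenous beta-catenin | dosing = single 5 µM dose plus 0.02–20 µM confirmation series | times = compound treatment 24 h, 37°C, 5% CO2 | technique = beta-catenin immunofluorescence imaging with DAPI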
STAT1 inh: reduces IFN-gamma driven STAT1 reporter signal | NIH 3T3 STAT1-luciferase reporter, luminescence | inhibition, % at 5.5 µM | 0.35% of 200,000 active | AID 920;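 active = inhibition above a set limit, the mean inhibition across all tested compounds plus 3 SD, cut at about 34% in these data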
STAT3 blocker: inhibitors of IL-6 induced STAT3 signaling; U3A cells, IL-6 STAT3-luciferase reporter, luminescence; host cell line lacks STAT1; inhibition, % at 5.5 µM; 0.89% of 190,000 active; AID 862;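 active = inhibition above the mean inhibition across all screened compounds plus 3 SD, cut at about 44% in these data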
A number is an active result. An excerpt weighted towards active compounds, which were near 2.4% of everything screened.

Results for COc1cc(/C=C2\N=C(c3ccccc3)NNC2=O)cc(OC)c1OC ?
b-catenin transl: 65

Results for COc1ccc(/C=N/OCC(=O)N2CCCC2)c(OC)c1 ?
MT stabilize HCS: inactive; STAT3 activator: inactive; b-catenin transl: inactive; STAT1 inh: inactive; STAT3 blocker: inactive

Results for CC(C)(C)c1ccc(C(=O)Nc2ccc(CC(=O)O)cc2)o1 ?
MT stabilize HCS: inactive; STAT3 activator: inactive; STAT1 inh: 54; STAT3 blocker: 83

What do the screens show for `CCOC(=O)c1c(C)[nH]c(C(=O)COC(=O)CCC2CCCC2)c1C`?
MT stabilize HCS: inactive; STAT3 activator: inactive; b-catenin transl: inactive; STAT1 inh: inactive; STAT3 blocker: inactive

How did CCCn1c2c(c(O)c(C(=O)Nc3ccccc3)c1=O)CCCC2 do in these assays?
MT stabilize HCS: inactive; STAT3 activator: 133.2; b-catenin transl: inactive; STAT1 inh: inactive; STAT3 blocker: inactive

Results for COc1cccc(/C=N/n2c(SC)nnc2-c2ccccc2)c1O ?
MT stabilize HCS: inactive; STAT3 activator: inactive; b-catenin transl: 90; STAT1 inh: inactive; STAT3 blocker: inactive

What do the screens show for `CCOC(=O)C1CCCN(C(=O)c2ccc(Cn3c(=S)[nH]c4cc(C(=O)OC)ccc4c3=O)cc2)C1` (stereo unspecified)?
MT stabilize HCS: 18; STAT3 activator: inactive; STAT1 inh: inactive; STAT3 blocker: inactive

What do the screens show for `N#CC1=C(N)Oc2c(ccc3ccccc23)C1c1cccs1` (stereo unspecified)?
MT stabilize HCS: 20.0; STAT3 activator: inactive; b-catenin transl: 130.8; STAT1 inh: inactive; STAT3 blocker: inactive

Results for Cc1ccc(C(=O)NC2c3ccccc3-c3ccccc32)cc1 ?
MT stabilize HCS: 23.6; STAT3 activator: inactive; b-catenin transl: 106.4; STAT1 inh: inactive; STAT3 blocker: inactive

How did COc1ccc(Cl)cc1C(=O)Nc1ccc2c(c1)OCO2 do in these assays?
MT stabilize HCS: inactive; STAT3 activator: 151.3; b-catenin transl: inactive; STAT1 inh: inactive; STAT3 blocker: inactive

Results for C=CCN(c1ccccc1)S(=O)(=O)c1cccc2cccnc12 ?
b-catenin transl: inactive

What do the screens show for `COc1ccc(/C=N/Nc2nc3ccccc3[nH]2)cc1OC`?
MT stabilize HCS: inactive; STAT3 activator: inactive; b-catenin transl: inactive; STAT1 inh: inactive; STAT3 blocker: inactive

Results for COc1cccc(/C=N/NC(=O)c2ccc(-c3ccccc3)cc2)c1O ?
MT stabilize HCS: inactive; STAT3 activator: inactive; STAT1 inh: inactive; STAT3 blocker: inactive

How did Cc1cc(-c2nnc(SCC(=O)c3ccc(F)cc3)o2)no1 do in these assays?
MT stabilize HCS: inactive; STAT3 activator: inactive; b-catenin transl: inactive; STAT1 inh: inactive; STAT3 blocker: inactive

How did COc1cccc(/C=N/NC(=S)Nc2cccc(C(=O)O)c2)c1O do in these assays?
MT stabilize HCS: inactive; STAT3 activator: inactive; b-catenin transl: inactive; STAT1 inh: 68.1; STAT3 blocker: 66.1

What do the screens show for `NCCc1nnc(SCC(=O)c2ccc(Cl)cc2)o1`?
b-catenin transl: inactive

How did CC(=O)N1CSCC1C(=O)NNS(=O)(=O)c1cccc(C(F)(F)F)c1 (stereo unspecified) do in these assays?
b-catenin transl: inactive

What do the screens show for `Cn1c(O)c(C(C#N)=C2N=c3ccccc3=N2)c2ccccc21`?
MT stabilize HCS: inactive; STAT3 activator: 134.7; b-catenin transl: inactive; STAT1 inh: inactive; STAT3 blocker: inactive

How did CCC(=NCCc1c(C)[nH]c2ccc(C)cc12)C1=C(O)CC(c2ccccc2)CC1=O (stereo unspecified) do in these assays?
MT stabilize HCS: 15; STAT3 activator: inactive; b-catenin transl: 135; STAT1 inh: inactive; STAT3 blocker: inactive

Results for Cc1ccc(S(=O)(=O)Nc2ccccc2CNC2CCCCC2)cc1 ?
MT stabilize HCS: inactive; STAT3 activator: inactive; b-catenin transl: inactive; STAT1 inh: inactive; STAT3 blocker: inactive

How did O=C(NN=C1CCCCCCC1)c1ccccn1 do in these assays?
MT stabilize HCS: inactive; STAT3 activator: inactive; b-catenin transl: inactive; STAT1 inh: inactive; STAT3 blocker: inactive

What do the screens show for `CSc1nnc(-c2sc3cc(C(F)(F)F)cnc3c2-c2ccccc2)n1C`?
MT stabilize HCS: 40; STAT3 activator: inactive; STAT1 inh: inactive; STAT3 blocker: inactive

Results for Cn1c(=O)oc2cc(S(=O)(=O)N3CCC(C(=O)NCCc4ccccc4)CC3)ccc21 ?
b-catenin transl: inactive

What do the screens show for `COc1ccccc1NC(=O)CCC(=O)OCc1cccc([N+](=O)[O-])c1`?
MT stabilize HCS: inactive; STAT3 activator: inactive; b-catenin transl: inactive; STAT1 inh: inactive; STAT3 blocker: inactive

How did COc1cc(C(=O)O)c2ccccc2n1 do in these assays?
MT stabilize HCS: inactive; STAT3 activator: inactive; b-catenin transl: inactive; STAT1 inh: inactive; STAT3 blocker: inactive

Results for Cc1ccc(/C(O)=C2\C(=O)C(=O)N(Cc3cccnc3)C2c2ccccc2[N+](=O)[O-])cc1 (stereo unspecified) ?
MT stabilize HCS: inactive; STAT3 activator: 133.2; b-catenin transl: inactive; STAT1 inh: inactive; STAT3 blocker: inactive

How did N#CCC(=O)Nn1c(=S)[nH]c2ccccc2c1=O do in these assays?
MT stabilize HCS: inactive; STAT3 activator: inactive; STAT1 inh: inactive; STAT3 blocker: inactive

Results for COc1ccc(C(=O)c2cc([N+](=O)[O-])ccc2N2CCN(C)CC2)cc1 ?
MT stabilize HCS: 13.7; STAT3 activator: inactive; b-catenin transl: 73.7; STAT1 inh: inactive; STAT3 blocker: inactive

What do the screens show for `COc1ccc(N(CC(=O)Nc2cccc(N(C)S(C)(=O)=O)c2)S(=O)(=O)c2ccccc2)cc1Cl`?
MT stabilize HCS: inactive; STAT3 activator: inactive; b-catenin transl: inactive; STAT1 inh: inactive; STAT3 blocker: inactive

How did CCOC(=O)C1=C(CSc2nc(-c3ccccc3)ccc2C#N)OC(N)=C(C#N)C1c1ccccc1 (stereo unspecified) do in these assays?
MT stabilize HCS: inactive; STAT3 activator: inactive; STAT1 inh: inactive; STAT3 blocker: inactive

How did Cn1cc([N+](=O)[O-])c(C(=O)Nc2ccc(-c3nc4ccccc4o3)cc2)n1 do in these assays?
b-catenin transl: inactive

How did Cc1ccc(C2Oc3ccccc3C3=C2C(c2cccs2)n2ncnc2N3)cc1 (stereo unspecified) do in these assays?
MT stabilize HCS: 32; STAT3 activator: inactive; b-catenin transl: inactive; STAT1 inh: inactive; STAT3 blocker: inactive

How did CC1(C)CN2C(=O)c3ccccc3C2(C)S1 (stereo unspecified) do in these assays?
MT stabilize HCS: inactive; STAT3 activator: inactive; b-catenin transl: inactive; STAT1 inh: inactive; STAT3 blocker: inactive

How did COc1ccc(/C=N/Nc2nc3ccccc3o2)cc1O do in these assays?
MT stabilize HCS: inactive; STAT3 activator: inactive; STAT1 inh: inactive; STAT3 blocker: inactive

How did Cc1cc(C)c(C(=O)Nc2ccccc2)c(CC(C)(C)C(=O)O)c1 do in these assays?
b-catenin transl: inactive
